Screening data (PubChem)
This is a sample that favours compounds with a hit; in the whole collection about 9.2% have one here.
ERa coact inh: ERα–SRC-1 coactivator interaction inhibitors, primary screen, biochemical, TR-FRET, ERα LBD, estradiol-bound; 1.7% of 86,000 active; inhibition, % at 25.6 µM; TR-FRET ER-alpha LBD / SRC-1 peptide; in the data active = inhibition above about 50%
Target sequence (P03372 whole entry, looked up, the tested form may be a part): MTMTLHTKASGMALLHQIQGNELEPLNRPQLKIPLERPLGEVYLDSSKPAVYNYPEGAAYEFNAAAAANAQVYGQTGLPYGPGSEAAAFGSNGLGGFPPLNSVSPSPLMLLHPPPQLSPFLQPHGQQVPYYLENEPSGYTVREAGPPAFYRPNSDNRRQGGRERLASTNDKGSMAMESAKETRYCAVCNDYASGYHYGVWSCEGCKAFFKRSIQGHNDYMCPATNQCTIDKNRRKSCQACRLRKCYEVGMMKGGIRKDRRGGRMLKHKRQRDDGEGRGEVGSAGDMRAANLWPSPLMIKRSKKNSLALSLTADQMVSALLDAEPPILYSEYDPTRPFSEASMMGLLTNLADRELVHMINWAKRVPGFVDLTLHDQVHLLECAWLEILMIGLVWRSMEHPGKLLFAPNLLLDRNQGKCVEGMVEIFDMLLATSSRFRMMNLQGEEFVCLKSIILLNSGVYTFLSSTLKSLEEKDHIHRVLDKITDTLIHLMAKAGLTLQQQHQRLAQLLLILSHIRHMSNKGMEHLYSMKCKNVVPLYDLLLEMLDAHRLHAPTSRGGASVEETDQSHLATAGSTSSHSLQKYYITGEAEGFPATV
H69AR inhibit: proliferation blockers of H69AR lung cancer cells, primary screen, cell-based, human, 86K library. H69AR lung tumor viability, ATP luminescence, 72 h; active compounds read low. viability, % at 10 µM. 6% of 85,000 active. AID 598, 2007;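 active = viability at or below 40%; inactive = viability above 40%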;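 also: multidrug resistant small cell line overexpressing MRP-1 efflux transporter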
HUVEC prolif 384: inhibitors of HUVEC proliferation, primary screen, cell-based, 384-well; CellTiter-Glo luminescence, 72 h; active compounds read low; viability, % at 10 µM (by protocol); 1.1% of 86,000 active;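 active = viability at or below 30%; inactive = viability above 30%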
Fibroblast inh: antiproliferative effect on LL 47 fibroblasts – human, LL 47 cells, CellTiter-Glo luminescence, primary screen; LL 47 human lung fibroblast viability, ATP luminescence; active compounds read low; viability, % at 10 µM; 1.1% of 85,000 active;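 active = viability at or below 50% in the single dose screen; inactive = viability above 50%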;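 also: compound exposure lasted 72 h before the ATP readout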
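Benchmarks: Cell-only wells, no compound | Test system: LL 47 human lung fibroblasts, passage 12 or lower | Input: 1,150 cells/well | Measured by: CellTiter-Glo luminescence measuring cellular ATP | Medium: IMEM, 15% FBS supplement | Schedule: Overnight attachment after seeding, then 72 h compound exposure at 37 °C | Doses: Compound addition at 0.1% DMSO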
ERb SRC1 inh: inhibitors of ERβ-SRC1 coactivator interaction, primary screen, biochemical, TR-FRET, ERβ LBD, SRC-1 peptide; Estrogen receptor beta (Homo sapiens), Q92731; TR-FRET ER-beta LBD / SRC1-Cy5 peptide binding; receptor agonist-loaded with 1 µM estradiol; inhibition, % at 25.6 µM; 1.3% of 86,000 active;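 active = compounds whose percent inhibition of the receptor-coactivator binding signal exceeds about 50% in the single-dose screen, limit read from the data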
ERa coact pot: enhancers of ERα–SRC-1 coactivator binding, primary screen, biochemical, TR-FRET, ERα LBD, low estradiol; Estrogen receptor (Homo sapiens), P03372; 1.3% of 86,000 active; TR-FRET ERalpha-LBD/SRC-Cy5 coactivator binding, 2 h; 100 = basal binding, no effect; coactivator binding (% of control), % at 25.6 µM; in the data active = activity above about 200%;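 also: binding measured in presence of low estradiol as agonist stimulus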
Numbers stand for hits; . = inactive; / = no result given; [ ] = dose if it differs, or a comment.

SMILES | ERa coact inh | H69AR inhibit | HUVEC prolif 384 | Fibroblast inh | ERb SRC1 inh | ERa coact pot
O=C(CSc1n[nH]c(-c2ccccc2O)n1)N1CCCc2ccccc21 | . | 25 | . | . | . | .
Cc1cc(NC(=O)CSc2nc3ccccc3c(=O)n2C(C)c2ccccc2)no1 (configuration not stated) | . | . | . | . | . | .
O=S(=O)(O/N=C1\CCCc2ccccc21)c1ccccc1 | . | . | . | . | . | .
O=C(Nc1ccccc1C(=O)O)c1ccc(Br)o1 | . | . | . | . | . | .
CCCc1nc2ccccc2c(=O)n1/N=C/c1ccccc1O | . | . | . | . | . | .
Cc1ccc(-n2c(SCC(=O)Nc3ccc4c(c3)OCO4)nnc2-c2cccs2)cc1 | 85[fluorescence artefact?] | 9.2 | . | 33 | . | 378[fluorescence artefact?]
FC(F)(F)c1cc(-c2ccccc2)nc(N2CCOCC2)n1 | . | . | . | . | . | .
CCOc1cc(N2CCOCC2)c(OCC)cc1NC(=O)C(NC(=O)c1ccco1)C(C)C (configuration not stated) | . | . | . | . | . | .
CCN(CC)C(=O)c1c[nH]c2ccc(S(=O)(=O)Nc3cc(C)cc(C)c3)cc2c1=O | 56 | . | . | . | . | .
CCOc1ccc(C(=O)Nc2cc(C)on2)cc1 | . | 36.0 | . | / | . | .
Cc1csc2ncc(C(=O)N3c4ccccc4CC3C)c(=O)n12 (configuration not stated) | . | . | . | . | 87 | .
CCOC(=O)C1=C(CSc2nc(CC)c(C)cc2C#N)OC(N)=C(C#N)C1c1ccccc1 (configuration not stated) | . | 28.2 | . | . | . | .
O=C(NC1CCCCC1)c1noc2c1CCCCC2 | 50.4[fluorescence artefact?] | . | . | / | 61.3[fluorescence artefact?] | .
Oc1ccccc1/C=N/Nc1nccnc1Cl | . | . | . | 31.6 | . | .
c1ccc(Cn2nnnc2C(c2ccccc2)N2CCN(c3nc4ccccc4s3)CC2)cc1 (configuration not stated) | . | . | . | . | . | .
O=C(NC1CCCCC1)N1CCCC(c2nc(-c3ccc(S(=O)(=O)N4CCCC4)cc3)no2)C1 (configuration not stated) | . | 34.6 | . | . | . | .
Cc1cc(NC(=O)CSc2nc(-c3ccc(F)cc3)cs2)no1 | . | . | . | . | . | .
CN(C)c1ccc(-c2nn3c(-c4cccnc4)nnc3s2)cc1 | . | . | . | . | . | .
O=C(CCN1CCCCC1)NCC1OCCc2ccccc21 (configuration not stated) | . | . | . | . | . | .
c1ccc(-c2nc3nc4ccccc4nc3n2Cc2ccco2)cc1 | . | . | . | . | . | .
N#Cc1c(N2CCN(C(=O)c3ccco3)CC2)nc(-c2ccccc2)c2c1CCCC2 | . | . | . | . | . | .
Cc1cc(Br)c2c(c1)=C(c1sc(N3CCCCCC3)nc1O)C(=O)N=2 | 74[fluorescence artefact?] | . | . | . | . | .
c1ccc2c(c1)nc(Nc1ccc3c(c1)OCO3)c1nnnn12 | 57[fluorescence artefact?] | . | . | . | . | .
O=C(COC(=O)CCOc1ccccc1)NCc1ccco1 | 70.0 | . | . | . | 61.7[fluorescence artefact?] | .
O=C(NCCCCNC(=O)c1ccc(Cl)s1)c1ccc(Cl)s1 | . | . | . | . | . | .
SMILES | ERa coact inh | H69AR inhibit | HUVEC prolif 384 | Fibroblast inh | ERb SRC1 inh | ERa coact pot
COC(=O)c1ccc2c(=O)n(CCCCCC(=O)NCc3ccc4c(c3)OCO4)c(=O)[nH]c2c1 | 88.2 | . | . | . | . | .
CCOc1ccc(S(=O)(=O)N2CCN(c3ccc(OC)cc3)CC2)c2cccnc12 | . | 35 | . | . | . | .
O=c1oc2ccccc2cc1-c1nc(-c2cccs2)cs1 | . | . | . | . | . | .
CCOC(=O)N1CCC(NC(=O)c2cnn3c(C(F)(F)F)cc(-c4cccc(OC)c4)nc23)CC1 | 72[fluorescence artefact?] | . | . | 27 | 51[fluorescence artefact?] | .
C=CCSc1nncn1/N=C/c1ccc(OC)cc1 | . | . | . | / | . | .
CCOC(=O)c1[nH]c(C)c(C(=O)Nc2cc(Cl)ccc2C)c1C | . | 24 | . | . | . | .
CCOC(=O)c1[nH]c(C)c(C(=O)NC2CCCC2)c1C | . | . | . | . | . | .
N#CC1=C(N)C(C#N)(C#N)C(c2cccnc2)C2CCCC=C12 (configuration not stated) | . | . | . | . | . | .
N#Cc1nc(N2CCCC2)nc(N2CCCC2)n1 | . | . | . | . | . | .
CC(C)C[C@H](NC(=O)OC(C)(C)C)C(=O)N/N=C/C1=Cc2ccccc2OC1C (some centres not stated) | . | . | . | . | . | .
O=c1cc(NC2CCCCC2)c2ccccc2o1 | . | . | . | . | . | .
CC(Sc1nnc(-c2cccs2)n1Cc1ccccc1)C(=O)NCc1ccc2c(c1)OCO2 (configuration not stated) | . | 30 | . | . | . | .
Cc1ccc(-n2nc3c(N4CCN(c5ccccc5)CC4)nnc(C)c3c2C)cc1 | . | . | . | . | . | .
O=c1/c(=C/c2ccco2)sc2nc(-c3ccccc3Br)nn12 | 59.2[fluorescence artefact?] | . | . | . | 61.7[fluorescence artefact?] | .
CN(C)c1ccc(/C=c2\sc3nc(-c4ccccc4)nn3c2=O)cc1 | 69.4[fluorescence artefact?] | . | . | . | . | .
Oc1ccccc1CNc1nc2ccccc2n1CCN1CCCCC1 | . | . | . | . | . | .
COC1(OC)N=C(N)C2(C#N)C(c3ccc(F)cc3)C12C#N (configuration not stated) | . | . | . | . | . | .
Cc1ccc(NC(=O)c2ccc(-c3nn(C)c(=O)c4ccccc34)cc2)c(C)c1 | . | . | . | . | . | .
CN(C)c1nc(-c2ccccn2)nnc1-c1ccccc1 | 58[fluorescence artefact?] | . | 11 | 13 | . | .
Oc1ccc(-n2cnnn2)cc1 | . | . | . | . | . | .
O=C(CCn1nnc2ccccc21)Nc1nnc(COc2ccccc2F)s1 | . | . | . | . | . | .
Oc1ccc(CN2CCN(c3ccccc3)CC2)c2cccnc12 | . | 23.2 | . | 25.5 | . | .
CCCc1nc(SCC(=O)Nc2cc(C)on2)c2ccccc2n1 | . | 32 | . | . | . | .
O=C1C2CC=CCC2C(=O)N1c1ccc(Cc2ccncc2)cc1 (configuration not stated) | . | . | . | . | . | .
COC(=O)c1ccccc1NC(=O)c1cc(-c2cccc(OC)c2)on1 | . | . | . | . | . | .
